Assay results: ChEMBL document CHEMBL2034841, “Synthesis and evaluation of (2-(4-methoxyphenyl)-4-quinolinyl)(2-piperidinyl)methanol (NSC23925) isomers to reverse multidrug resistance in cancer” (J Med Chem, 2012)
pIC50: −log10 of the molar value. Blank lines part the entries; values can stand above or below the compound they belong to. Activity calls are given as the source filed them. No cut-off for these calls is given here.

Assays:
SKOV-3TR (Homo sapiens) [1] = assay: Antitumor activity against human multidrug-resistant SKOV-3TR cells xenografted in Crl:SHO-Prkdc'SCIDHr'hr nude mouse assessed as tumor growth inhibition at 20 mg/kg, ip dosed twice weekly for two weeks starting two weeks post tumor cells implantation
[2] = biological target: T1, ATP-dependent translocase ABCB1 (Homo sapiens, UniProt P08183); assay: Inhibition of MDR1-mediated drug resistance in human multidrug-resistant SKOV3TR cells at 0.1 uM assessed as potentiation of paclitaxel potency by incubated for 6 days by MTT assay; assay type: cell-based; conditions: 144 h
T1 sequence (P08183 whole entry): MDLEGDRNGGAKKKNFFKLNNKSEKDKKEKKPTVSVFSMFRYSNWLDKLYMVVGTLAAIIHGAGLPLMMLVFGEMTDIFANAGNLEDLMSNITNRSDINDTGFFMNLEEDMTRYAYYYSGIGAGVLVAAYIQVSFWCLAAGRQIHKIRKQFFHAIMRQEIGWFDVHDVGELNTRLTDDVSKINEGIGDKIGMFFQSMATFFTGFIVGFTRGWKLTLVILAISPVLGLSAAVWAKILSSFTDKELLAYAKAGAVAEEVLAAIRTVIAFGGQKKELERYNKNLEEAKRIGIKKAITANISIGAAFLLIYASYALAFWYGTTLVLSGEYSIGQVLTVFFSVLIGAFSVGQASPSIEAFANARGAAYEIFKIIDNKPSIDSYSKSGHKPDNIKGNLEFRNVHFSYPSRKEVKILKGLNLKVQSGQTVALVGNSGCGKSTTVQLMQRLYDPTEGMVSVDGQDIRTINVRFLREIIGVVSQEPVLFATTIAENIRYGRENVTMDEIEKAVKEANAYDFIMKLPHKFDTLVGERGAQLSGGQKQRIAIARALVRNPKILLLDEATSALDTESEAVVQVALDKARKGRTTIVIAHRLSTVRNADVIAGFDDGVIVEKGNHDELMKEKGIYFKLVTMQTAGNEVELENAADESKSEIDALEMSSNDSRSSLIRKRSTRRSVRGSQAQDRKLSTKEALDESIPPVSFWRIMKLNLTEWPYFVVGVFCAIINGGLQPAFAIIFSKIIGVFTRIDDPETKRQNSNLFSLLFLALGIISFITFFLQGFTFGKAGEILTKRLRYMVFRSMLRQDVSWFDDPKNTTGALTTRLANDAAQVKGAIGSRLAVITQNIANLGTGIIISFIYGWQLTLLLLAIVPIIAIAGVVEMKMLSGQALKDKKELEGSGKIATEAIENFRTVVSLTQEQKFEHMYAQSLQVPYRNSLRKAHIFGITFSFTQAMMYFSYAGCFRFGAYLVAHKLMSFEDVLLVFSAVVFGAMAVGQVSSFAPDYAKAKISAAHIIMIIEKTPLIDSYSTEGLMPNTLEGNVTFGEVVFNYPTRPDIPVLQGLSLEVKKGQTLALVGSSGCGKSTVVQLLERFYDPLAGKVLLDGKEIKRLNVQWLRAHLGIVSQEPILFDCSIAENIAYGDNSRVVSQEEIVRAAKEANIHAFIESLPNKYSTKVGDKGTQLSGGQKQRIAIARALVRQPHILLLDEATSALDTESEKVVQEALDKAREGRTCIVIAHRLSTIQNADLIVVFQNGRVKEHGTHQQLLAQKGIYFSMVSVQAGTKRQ
Method in brief: (§1)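 SKOV-3_TR cells were seeded at 2000/well in RPMI 1640 complete medium with varying paclitaxel concentrations plus the test agent at a fixed 0.1, 0.5 or 1 μM for 6 days. Viability was read by MTT, and IC50 was taken from fitted dose–response curves in triplicate wells. Fold reversal = IC50 without agent ÷ IC50 with agent.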

[3] = biological target: T1, ATP-dependent translocase ABCB1; assay: Inhibition of MDR1-mediated drug resistance in human multidrug-resistant SKOV3TR cells at 0.5 uM assessed as potentiation of paclitaxel potency by incubated for 6 days by MTT assay; assay type: cell-based; conditions: 144 h
Method in brief: as §1

[4] = biological target: T1, ATP-dependent translocase ABCB1; assay: Inhibition of MDR1-mediated drug resistance in human multidrug-resistant SKOV3TR cells at 1 uM assessed as potentiation of paclitaxel potency by incubated for 6 days by MTT assay; assay type: cell-based; conditions: 144 h
Method in brief: as §1

[5] = biological target: Multidrug resistance-associated protein 1 (Homo sapiens, UniProt P33527); assay: Inhibition of MRP1-mediated drug resistance in human multidrug-resistant H-69AR cells; assay type: cell-based
Sequence of Multidrug resistance-associated protein 1 (P33527 whole entry): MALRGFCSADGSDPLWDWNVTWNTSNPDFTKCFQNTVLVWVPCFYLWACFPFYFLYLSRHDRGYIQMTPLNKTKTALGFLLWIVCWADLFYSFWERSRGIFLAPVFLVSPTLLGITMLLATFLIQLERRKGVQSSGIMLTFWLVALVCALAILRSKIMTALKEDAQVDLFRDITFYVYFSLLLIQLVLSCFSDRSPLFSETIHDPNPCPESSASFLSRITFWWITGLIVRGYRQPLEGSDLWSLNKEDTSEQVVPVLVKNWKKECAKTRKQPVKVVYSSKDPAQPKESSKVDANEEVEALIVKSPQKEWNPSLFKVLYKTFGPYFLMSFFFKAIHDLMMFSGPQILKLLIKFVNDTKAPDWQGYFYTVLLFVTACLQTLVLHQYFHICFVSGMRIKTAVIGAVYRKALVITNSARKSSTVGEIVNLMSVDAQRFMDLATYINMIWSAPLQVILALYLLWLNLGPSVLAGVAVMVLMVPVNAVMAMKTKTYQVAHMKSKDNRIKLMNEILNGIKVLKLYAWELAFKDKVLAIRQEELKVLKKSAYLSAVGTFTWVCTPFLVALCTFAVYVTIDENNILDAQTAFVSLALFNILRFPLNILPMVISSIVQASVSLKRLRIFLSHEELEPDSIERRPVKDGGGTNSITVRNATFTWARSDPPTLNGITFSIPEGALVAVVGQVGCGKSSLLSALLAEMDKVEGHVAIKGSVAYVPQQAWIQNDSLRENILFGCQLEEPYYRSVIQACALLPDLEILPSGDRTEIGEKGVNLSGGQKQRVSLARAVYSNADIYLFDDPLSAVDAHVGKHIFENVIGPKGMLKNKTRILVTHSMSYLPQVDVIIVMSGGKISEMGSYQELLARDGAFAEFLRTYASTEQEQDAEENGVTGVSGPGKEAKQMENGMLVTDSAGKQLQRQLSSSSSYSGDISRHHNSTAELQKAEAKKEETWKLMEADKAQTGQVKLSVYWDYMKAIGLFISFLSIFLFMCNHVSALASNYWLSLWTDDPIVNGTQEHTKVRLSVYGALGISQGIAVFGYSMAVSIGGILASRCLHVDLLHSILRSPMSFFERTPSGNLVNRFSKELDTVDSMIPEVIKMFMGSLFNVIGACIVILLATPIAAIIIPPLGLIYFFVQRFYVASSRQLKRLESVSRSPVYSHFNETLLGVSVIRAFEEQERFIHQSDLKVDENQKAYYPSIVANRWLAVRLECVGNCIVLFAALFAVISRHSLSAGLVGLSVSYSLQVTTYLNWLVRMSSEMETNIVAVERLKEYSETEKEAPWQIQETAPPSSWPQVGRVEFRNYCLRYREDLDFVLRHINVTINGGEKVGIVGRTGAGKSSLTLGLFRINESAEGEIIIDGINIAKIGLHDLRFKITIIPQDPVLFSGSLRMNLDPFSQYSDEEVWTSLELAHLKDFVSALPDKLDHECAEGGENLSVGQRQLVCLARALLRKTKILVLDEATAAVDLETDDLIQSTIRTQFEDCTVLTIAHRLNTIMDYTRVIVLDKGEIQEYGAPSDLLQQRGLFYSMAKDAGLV
Method in brief: (§2)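 H-69AR (MRP1) or MCF-7/MX (BCRP) cells were plated in 96-well plates and treated with chemotherapy drugs plus the test agent as in the Pgp reversal assay: 2000 cells/well, 6 days, MTT read-out. IC50 values came from triplicate dose–response curves. Cells were grown in RPMI 1640 with 10% FBS at 37 °C, 5% CO2.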

[6] = biological target: T2, Broad substrate specificity ATP-binding cassette transporter ABCG2 (Homo sapiens, UniProt Q9UNQ0); assay: Inhibition of BCRP-mediated drug resistance in human multidrug-resistant MCF7/MX cells; assay type: cell-based
T2 sequence (Q9UNQ0 whole entry): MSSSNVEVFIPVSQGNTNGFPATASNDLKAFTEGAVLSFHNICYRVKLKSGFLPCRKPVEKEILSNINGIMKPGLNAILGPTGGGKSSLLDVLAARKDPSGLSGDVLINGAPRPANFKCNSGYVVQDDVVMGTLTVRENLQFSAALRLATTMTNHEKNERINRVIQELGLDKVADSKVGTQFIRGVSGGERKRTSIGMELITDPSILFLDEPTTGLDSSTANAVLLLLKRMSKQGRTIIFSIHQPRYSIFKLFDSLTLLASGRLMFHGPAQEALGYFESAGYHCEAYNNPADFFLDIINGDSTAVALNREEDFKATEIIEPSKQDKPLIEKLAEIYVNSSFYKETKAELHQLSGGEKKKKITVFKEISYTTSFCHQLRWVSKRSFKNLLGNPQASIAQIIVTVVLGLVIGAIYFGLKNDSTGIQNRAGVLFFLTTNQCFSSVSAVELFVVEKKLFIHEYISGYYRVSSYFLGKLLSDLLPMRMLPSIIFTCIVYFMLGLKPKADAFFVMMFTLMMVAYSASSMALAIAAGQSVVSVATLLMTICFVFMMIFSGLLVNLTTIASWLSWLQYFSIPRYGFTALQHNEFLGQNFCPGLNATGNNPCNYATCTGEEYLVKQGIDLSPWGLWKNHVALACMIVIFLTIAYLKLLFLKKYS
Method in brief: as §2

[7] = biological target: T1, ATP-dependent translocase ABCB1; assay: Inhibition of MDR1 in human multidrug-resistant SW480TR cells assessed as increase in calcein AM accumulation by fluorescence microscopy; assay type: cell-based
Method in brief: (§3)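 Vybrant calcein AM efflux assay. Resistant cells (5000/well) were cultured for 24 h, then treated in triplicate with a range of test-agent concentrations for 1 h, followed by calcein AM for 30 min. Intracellular calcein fluorescence was imaged by fluorescence microscopy, and accumulation was compared across doses.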

[8] = biological target: T1, ATP-dependent translocase ABCB1; assay: Inhibition of MDR1 in human multidrug-resistant MCF7adr cells assessed as increase in calcein AM accumulation by fluorescence microscopy
Method in brief: as §3

[9] = biological target: T1, ATP-dependent translocase ABCB1; assay: Inhibition of MDR1 in human multidrug-resistant SW480TR cells assessed drug level causing half maximal reversal of calcein AM accumulation deficit by fluorescence microscopy; assay type: cell-based; conditions: read-out: INH
Method in brief: as §3

[10] = biological target: T1, ATP-dependent translocase ABCB1; assay: Inhibition of MDR1 in human multidrug-resistant MCF7adr cells assessed drug level causing half maximal reversal of calcein AM accumulation deficit by fluorescence microscopy; conditions: read-out: INH
Method in brief: as §3

[11] = biological target: T1, ATP-dependent translocase ABCB1; assay: Inhibition of MDR1 in human multidrug-resistant SW480TR cells assessed drug level causing maximal reversal of calcein AM accumulation deficit by fluorescence microscopy; assay type: cell-based
Method in brief: as §3

[12] = biological target: T1, ATP-dependent translocase ABCB1; assay: Inhibition of MDR1 in human multidrug-resistant MCF7adr cells assessed drug level causing maximal reversal of calcein AM accumulation deficit by fluorescence microscopy
Method in brief: as §3

[13] = biological target: T1, ATP-dependent translocase ABCB1; assay: Inhibition of MDR1 in human multidrug-resistant SW480TR cells assessed as potentiation of doxorubicin-induced apoptosis at 1 uM incubated for 72 hrs by M30-apoptosense ELISA assay; assay type: cell-based
Method in brief: (§4)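 MCF-7adr or SW480_TR cells were seeded at 8000/well for 24 h, then treated for 72 h with 0.5 μM doxorubicin, 1 μM test agent, or both. Cells were lysed with 10% NP-40, and apoptosis was quantified by M30-Apoptosense ELISA following kit instructions.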

[14] = biological target: T1, ATP-dependent translocase ABCB1; assay: Inhibition of MDR1 in human multidrug-resistant MCF7adr cells assessed as potentiation of doxorubicin-induced apoptosis at 1 uM incubated for 72 hrs by M30-apoptosense ELISA assay
Method in brief: as §4

[15] = biological target: T1, ATP-dependent translocase ABCB1; assay: Inhibition of MDR1 in human multidrug-resistant SW480TR cells assessed as potentiation of doxorubicin-induced cell death at 1 uM incubated for 72 hrs by MTT assay; assay type: cell-based
[16] = biological target: T1, ATP-dependent translocase ABCB1; assay: Inhibition of MDR1 in human multidrug-resistant MCF7adr cells assessed as potentiation of doxorubicin-induced cell death at 1 uM incubated for 72 hrs by MTT assay
Mus musculus [17] = assay: Toxicity in human multidrug-resistant […] cells xenografted in Crl:SHO-Prkdc'SCIDHr'hr nude mouse assessed as mortality incidence at 50 mg/kg, ip dosed twice weekly for two weeks starting two weeks post tumor cells implantation; assay type: organism-based; design: dose 50 mg/kg, route intraperitoneal; conditions: in vivo
Method in brief: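 […] cells injected subcutaneously with matrigel on day one. Dosing began two weeks later: ip injection twice a week for two weeks, given alone (50 mg/kg) or with paclitaxel (20 mg/kg); saline-injected controls. Mice checked daily for health and tumor growth. Toxicity judged from animal weight and mortality.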

Mus musculus [18] = assay: Toxicity in human multidrug-resistant SKOV-3TR cells xenografted in Crl:SHO-Prkdc'SCIDHr'hr nude mouse assessed as effect on body weight at 50 mg/kg, ip dosed twice weekly for two weeks starting two weeks post tumor cells implantation; conditions: in vivo
SKOV-3TR (Homo sapiens) [19] = assay: Antitumor activity against human multidrug-resistant SKOV-3TR cells xenografted in Crl:SHO-Prkdc'SCIDHr'hr nude mouse assessed as tumor growth inhibition at 50 mg/kg, ip dosed twice weekly for two weeks starting two weeks post tumor cells implantation
SKOV-3TR (Homo sapiens) [20] = assay: Potentiation of 20 mg/kg, ip paclitaxel antitumor potency in human multidrug-resistant SKOV-3TR cells xenografted in Crl:SHO-Prkdc'SCIDHr'hr nude mouse assessed as increase in tumor growth inhibition at 50 mg/kg, ip dosed twice weekly for two weeks starting two weeks post tumor cells implantation

Compound: CC(=O)O[C@H]1C(=O)[C@@]2(C)[C@H]([C@H](OC(=O)c3ccccc3)[C@]3(O)C[C@H](OC(=O)[C@H](O)[C@@H](NC(=O)c4ccccc4)c4ccccc4)C(C)=C1C3(C)C)[C@]1(OC(C)=O)CO[C@@H]1C[C@@H]2O
growth inhibition (GI) (SKOV-3TR (Homo sapiens) [1]): inactive

Compound: COc1ccc(-c2cc([C@H](O)[C@H]3CCCCN3)c3ccccc3n2)cc1
inhibition (INH) [5]: Not Active | inhibition (INH) [6]: Not Active | inhibition (INH) [2]: Active | inhibition (INH) [3]: Active | inhibition (INH) [4]: Active | inhibition (INH) [7]: Dose-dependent effect | inhibition (INH) [8]: Dose-dependent effect | pIC50 [9]: 7.00 | pIC50 [10]: 7.00 | INH [11]: 500 nM | INH [12]: 500 nM | inhibition (INH) [13]: Active | inhibition (INH) [14]: Active | inhibition (INH) [15]: Active | inhibition (INH) [16]: Active | Activity (Mus musculus [17]): Non-toxic | Activity (Mus musculus [18]): Non-toxic | growth inhibition (GI) (SKOV-3TR (Homo sapiens) [19]): inactive | Activity (SKOV-3TR (Homo sapiens) [20]): Active

Now from value to compound:

inhibition (INH) [2]: Active | inhibition (INH) [3]: Active | inhibition (INH) [4]: Active
Compound: COc1ccc(-c2cc([C@H](O)[C@@H]3CCCCN3)c3ccccc3n2)cc1.Cl

inhibition (INH) [2]: Active | inhibition (INH) [3]: Active | inhibition (INH) [4]: Active
Compound: COc1ccc(-c2cc([C@@H](O)[C@H]3CCCCN3)c3ccccc3n2)cc1.Cl

inhibition (INH) [2]: Not Active | inhibition (INH) [3]: Not Active | inhibition (INH) [4]: Not Active
Compound: COc1ccc(-c2cc([C@@H](O)[C@@H]3CCCCN3)c3ccccc3n2)cc1.Cl
